Experimental data: ChEMBL document CHEMBL3797069, “Betulin Derivatives Effectively Suppress Inflammation in Vitro and in Vivo” (J Nat Prod, 2016)
Activity calls are given as the source filed them. The calls are words filed in the database; no cut-off is given here.

Experiments:
[1] = tested on: J774; experiment: Antiinflammatory activity in mouse J774 cells assessed as inhibition of LPS-induced nitric oxide production measured as remaining nitric oxide levels at 10 uM by Griess assay; format: functional
Outline: (§1)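 Confluent J774 monolayers were treated with LPS plus compound at 10 μM in fresh medium, 24 h. NO was read as accumulated nitrite in the medium by Griess reaction. n = 4, mean ± SEM versus cells cultured with LPS only.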

[2] = tested on: J774; experiment: Antiinflammatory activity in mouse J774 cells assessed as inhibition of LPS-induced iNOS expression measured as remaining protein levels at 10 uM after 24 hrs by Western blot analysis; format: functional
Outline: (§2)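 Murine J774 macrophages were grown 72 h to confluence in DMEM with 10% heat-inactivated FBS at 37 °C, 5% CO2. Compound was added in fresh medium with LPS for 24 h. Cells were lysed, and 20 μg protein was immunoblotted for COX-2 or iNOS with actin as the loading control, detected by chemiluminescence. n = 4, mean ± SEM versus LPS alone.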

[3] = tested on: J774; experiment: Antiinflammatory activity against mouse J774 cells assessed as inhibition of LPS-induced COX-2 expression measured as remaining protein levels at 10 uM after 24 hrs by Western blot analysis; format: functional; outline: as §2
[4] = tested on: J774; experiment: Antiinflammatory activity against mouse J774 cells assessed as inhibition of LPS-induced IL-6 production measured as remaining IL-6 levels at 10 uM after 24 hrs by ELISA; format: functional
Outline: (§3)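 J774 macrophages were grown 72 h to confluence, then exposed to LPS with compound at 10 μM in fresh medium for 24 h. IL-6 and MCP-1 in the culture medium were quantified by ELISA. n = 4, mean ± SEM relative to LPS-only cells.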

[5] = tested on: J774; experiment: Antiinflammatory activity against mouse J774 cells assessed as inhibition of LPS-induced MCP-1 production measured as remaining MCP-1 levels at 10 uM after 24 hrs by ELISA; format: functional; outline: as §3
[6] = tested on: J774; experiment: Antiinflammatory activity against mouse J774 cells assessed as inhibition of LPS-induced iNOS expression after 24 hrs by Western blot analysis; format: functional, cell-based; details: J774, 24 h
Outline: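 Murine J774 macrophages in DMEM with 10% heat-inactivated FBS, grown 72 h to confluence, then given LPS plus compound in fresh medium for 24 h. Cells washed in ice-cold PBS and lysed; 20 μg protein per lane on Western blot for iNOS, with β-actin as loading control and chemiluminescent detection. Values relative to LPS-only cells; mean ± SEM, n = 4.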

[7] = tested on: J774; experiment: Inhibition of LPS-induced iNOS mRNA levels in mouse J774 cells after 6 hrs by qRT-PCR method; format: functional, cell-based
Outline: (§4)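 Activated J774 cells received compound at 10 μM alongside LPS. At 3, 6 or 24 h, total RNA was extracted and iNOS, IL-6 or MCP-1 mRNA was measured by TaqMan quantitative RT-PCR (40 cycles, 95 °C/60 °C) in duplicate. Levels came from a standard curve and were normalized to GAPDH. n = 4 versus LPS only.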

[8] = tested on: J774; experiment: Antiinflammatory activity against mouse J774 cells assessed as inhibition of LPS-induced nitric oxide production at 10 uM by Griess assay; format: functional; outline: as §1
[9] = tested on: J774; experiment: Antiinflammatory activity against mouse J774 cells assessed as inhibition of LPS-induced iNOS expression at 10 uM after 24 hrs by Western blot analysis; format: functional, cell-based; outline: as §2
[10] = tested on: J774; experiment: Antiinflammatory activity against mouse J774 cells assessed as inhibition of LPS-induced COX-2 expression at 10 uM after 24 hrs by Western blot analysis; format: functional; details: J774, 24 h; outline: as §2
[11] = tested on: J774; experiment: Antiinflammatory activity against mouse J774 cells assessed as inhibition of LPS-induced IL-6 production at 10 uM after 24 hrs by ELISA; format: functional; details: J774, 24 h; outline: as §3
[12] = tested on: J774; experiment: Antiinflammatory activity against mouse J774 cells assessed as inhibition of LPS-induced MCP-1 production at 10 uM after 24 hrs by ELISA; format: functional; details: J774, 24 h; outline: as §3
[13] = tested on: J774; experiment: Downregulation of LPS-induced iNOS expression in mouse J774 cells at 0.3 to 10 uM after 24 hrs by Western blot analysis; format: functional, cell-based
Outline: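 Dose–response was run in LPS-activated J774 macrophages over 24 h, with iNOS protein detected by Western blot and actin as the loading control.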

[14] = tested on: J774; experiment: Downregulation of LPS-induced IL-6 expression in mouse J774 cells at 0.3 to 10 uM after 24 hrs by ELISA; format: functional, cell-based
Outline: (§5)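 LPS-stimulated J774 cells were incubated 24 h with compound at 0.3–10 μM. IL-6 and MCP-1 concentrations in the medium were determined by ELISA. Mean + SEM, n = 4, compared with LPS alone.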

[15] = tested on: J774; experiment: Downregulation of LPS-induced MCP-1 expression in mouse J774 cells at 0.3 to 10 uM after 24 hrs by ELISA; format: functional, cell-based; outline: as §5
[16] = tested on: J774; experiment: Downregulation of LPS-induced iNOS mRNA levels in mouse J774 cells after 6 to 24 hrs by qRT-PCR method; format: functional, cell-based; outline: as §4
[17] = tested on: J774; experiment: Downregulation of LPS-induced IL-6 mRNA levels in mouse J774 cells after 6 hrs by qRT-PCR method; format: functional, cell-based; outline: as §4
[18] = tested on: J774; experiment: Downregulation of LPS-induced MCP-1 mRNA levels in mouse J774 cells after 3 to 6 hrs by qRT-PCR method; format: functional, cell-based; outline: as §4
[19] = tested on: Mus musculus; experiment: Antiinflammatory activity in C57BL/6NCrl mouse assessed as inhibition of carrageenan-induced paw edema at 10 mg/kg, ip administered 2 hrs prior to carrageenan challenge measured after 3 hrs by plethysmometry; format: functional
Outline: (§6)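 Eight-week-old male mice were dosed ip with compound (10 mg/kg), dexamethasone (2 mg/kg) or PBS-8% DMSO vehicle 2 h before carrageenan. Under medetomidine/ketamine anesthesia, 45 μL of 1.5% λ-carrageenan in saline was given intradermally into one hindpaw, with saline in the contralateral paw. Paw volume was measured by plethysmometer before and at 3 and 6 h. n = 6–12.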

[20] = tested on: Mus musculus; experiment: Antiinflammatory activity in C57BL/6NCrl mouse assessed as inhibition of carrageenan-induced paw edema at 10 mg/kg, ip administered 2 hrs prior to carrageenan challenge measured after 6 hrs by plethysmometry; format: functional; outline: as §6

Row | SMILES | Remaining nitric oxide level (% of LPS-only control) [1] | Activity [2] | Activity [3] | Remaining IL-6 level (% of LPS-only) [4] | Activity [5] | also measured
1 | C=C(C)[C@@H]1CC[C@]2(C(=O)O)CC[C@]3(C)[C@H](CC[C@@H]4[C@@]5(C)Cc6c([nH]c7ccc(OC)cc67)C(C)(C)[C@@H]5CC[C@]43C)[C@@H]12 | 97.5% | 95.1% | 162.6% | 123.5% | 73.1% | 
2 | C=C(C)[C@@H]1CC[C@]2(C(N)=O)CC[C@]3(C)[C@H](CC[C@@H]4[C@@]5(C)Cc6cnoc6C(C)(C)[C@@H]5CC[C@]43C)[C@@H]12 | 66.5% | 8.3% | 105.5% | 90.9% | 57.6% | IC50 [6]: 300 nM; inhibition [7]: inactive
3 | CC1(C)CC[C@]23CC[C@]4(C)[C@H](CC[C@@H]5[C@@]6(C)Cc7c([nH]c8ccccc78)C(C)(C)[C@@H]6CC[C@]54C)[C@H]2C1OC3 | 96.5% | 94.5% | 94.8% | 92.1% | 96.2% | 
4 | C=C(C)[C@@H]1CC[C@]2(C(N)=O)CC[C@]3(C)[C@H](CC[C@@H]4[C@@]5(C)Cc6nccnc6C(C)(C)[C@@H]5CC[C@]43C)[C@@H]12 | 111.9% | 34.9% | 89.9% | 82.8% | 79.4% | 
5 | C=C(C)[C@@H]1CC[C@]2(C(=O)O)CC[C@]3(C)[C@H](CC[C@@H]4[C@@]5(C)Cc6nccnc6C(C)(C)[C@@H]5CC[C@]43C)[C@@H]12 |  |  |  |  |  | IC50 [6]: 300 nM; inhibition [7]: inactive
6 | C=C(C)[C@@H]1CC[C@]2(C(=O)O)CC[C@]3(C)[C@H](CC[C@@H]4[C@@]5(C)CC[C@H](O)C(C)(C)[C@@H]5CC[C@]43C)[C@@H]12 [BETULINIC ACID] | 69% | 57.6% | 96% | 66.1% | 98.5% | 
7 | CCC(=O)OC[C@]12CC[C@]3(C(C)C)C1=C1[C@H](C[C@@H]4[C@@]5(C)CC[C@H](OC(=O)CC)C(C)(C)[C@@H]5CC[C@@]4(C)[C@]1(C)CC2)n1c(=O)n(C)c(=O)n13 | 55.7% | 50.5% | 43% | 60% | 80.3% | 
8 | C=C(C)[C@@H]1CC[C@]2(/C=N/O)CC[C@]3(C)[C@H](CC[C@@H]4[C@@]5(C)CC[C@H](O)C(C)(C)[C@@H]5CC[C@]43C)[C@@H]12 | 31.3% | 6.2% | 127% | 98.3% | 136.9% | IC50 [6]: 300 nM; inhibition [7]: inactive
9 | C[C@@H]1C[C@H]2[C@@H]3CCC4=CC(=O)C=C[C@]4(C)[C@@]3(F)[C@@H](O)C[C@]2(C)[C@@]1(O)C(=O)CO [DEXAMETHASONE] |  |  |  |  |  | inhibition at 10 µM [8]: 85%; inhibition [9]: Active; inhibition at 10 µM [10]: 90%; inhibition at 10 µM [11]: 86%; inhibition at 10 µM [12]: 38%
10 | C=C(C)[C@@H]1CC[C@]2(C(=O)O)CC[C@]3(C)[C@H](CC[C@@H]4[C@@]5(C)Cc6c([nH]c7ccccc67)C(C)(C)[C@@H]5CC[C@]43C)[C@@H]12 | 79.5% | 66.6% | 140.9% | 108.9% | 83.4% | 
11 | C=C(C)[C@@H]1CC[C@]2(C=O)CC[C@]3(C)[C@H](CC[C@@H]4[C@@]5(C)Cc6cnoc6C(C)(C)[C@@H]5CC[C@]43C)[C@@H]12 | 113.1% | 57.5% | 49.6% | 91.4% | 102.1% | 
12 | C=C(C)[C@@H]1CC[C@]2(CO)CC[C@]3(C)[C@H](CC[C@@H]4[C@@]5(C)CC[C@H](O)C(C)(C)[C@@H]5CC[C@]43C)[C@@H]12 [BETULIN] | 47.9% | 63.4% | 175.1% | 133.9% | 206.5% | 
13 | C=C(C)[C@@H]1CC[C@]2(C(=O)O)CC[C@]3(C)[C@H](CC[C@@H]4[C@@]5(C)CCC(=O)C(C)(C)[C@@H]5CC[C@]43C)[C@@H]12 [BETUNOLIC ACID] | 45.3% | 38.3% | 107.1% | 87.1% | 118% | 
14 | C=C(C)[C@@H]1CC[C@]2(C(=O)O)CC[C@]3(C)[C@H](CC[C@@H]4[C@@]5(C)CC6OC(C)(C)OC6C(C)(C)[C@@H]5CC[C@]43C)[C@@H]12 (some centres undefined) | 75.2% | 40.7% | 117.4% | 131.7% | 87% | 
15 | C=C(C)[C@@H]1CC[C@]2(C(=O)O)CC[C@]3(C)[C@H](CC[C@@H]4[C@@]5(C)C[C@H](O)[C@H](O)C(C)(C)[C@@H]5CC[C@]43C)[C@@H]12 | 71.4% | 63.6% | 93.4% | 70.7% | 68.3% | 
16 | CC1(C)CC[C@]23CC[C@]4(C)[C@H](CC[C@@H]5[C@@]6(C)Cc7c([nH]c8ccc(F)cc78)C(C)(C)[C@@H]6CC[C@]54C)[C@H]2C1OC3 | 122.6% | 83.9% | 91.8% | 99.3% | 108.5% | 
17 | C=C(C)[C@@H]1CC[C@]2(C(=O)O)CC[C@]3(C)[C@H](CC[C@@H]4[C@@]5(C)Cc6c[nH]nc6C(C)(C)[C@@H]5CC[C@]43C)[C@@H]12 | 53.3% | 27.5% | 58.2% | 39.5% | 28% | Activity [13]: Active; Activity [14]: Active; Activity [15]: Active; Activity [16]: Active; Activity [17]: Active; Activity [18]: Active; inhibition in vivo at 10 mg/kg [19]: 27%; inhibition in vivo at 10 mg/kg [20]: 44%
